In ChEMBL document CHEMBL1127813, “Pseudopeptide inhibitors of Ras farnesyl-protein transferase” (J Med Chem, 1994):
Active and inactive are the calls of the source. The rule behind the calls is not given here.

Assays:
[1] = target: T1, Protein farnesyltransferase (Mus musculus) (UniProt Q61239+Q8K2I1); assay: Inhibition of v-ras posttranslational processing in NIH3T3 cells at 100 uM; assay type: cell-based
How it was run: (§1)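 NIH 3T3 cells expressing viral Ha-ras were metabolically labeled with [³⁵S]methionine while exposed to compound or solvent control. Cells were lysed after 24 h and Ras was immunoprecipitated to assess posttranslational processing. Scored as percent inhibition of processing; +++ means ≥90% inhibition. Lovastatin 15 μM was the reference.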

NIH3T3 [2] = assay: The cytotoxic endpoint, the highest nontoxic concentration for cultured NIH3T3 cells; assay type: functional, cell-based; conditions: Mus musculus
How it was run: (§2)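 NIH3T3 fibroblasts exposed to compound for 48 h; viability read by MTT staining. Endpoint is the highest concentration tolerated without toxicity. Top concentration tested was 100 μM for most compounds; one lactone was dosed up to 1 mM.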

NIH3T3 [3] = assay: Highest nontoxic concentration in NIH3T3 cells; assay type: functional, cell-based; conditions: Mus musculus; how it was run: as §2
[4] = target: T1, Protein farnesyltransferase (Mus musculus); assay: Inhibition of v-ras posttranslational processing in NIH3T3 cells at 5 uM (No inhibition); assay type: cell-based; how it was run: as §1
[5] = target: T2, Geranylgeranyl transferase type I (Bos taurus, UniProt P29702+Q5EAD5); assay: Inhibitory activity against bovine type-1 geranylgeranyl transferase.; assay type: protein-complex assay
[6] = target: Protein farnesyltransferase (Bos taurus, UniProt P29702+P49355); assay: Inhibitory activity against Ras Farnesyl Protein transferase from bovine brain
How it was run: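 FPTase purified from bovine brain (about 1 nM) incubated with [³H]FPP, recombinant Harvey-Ras and varying inhibitor concentrations. Protein was acid-precipitated and Ras-bound label counted by scintillation. IC50 is the concentration halving label incorporation relative to the no-inhibitor control, given as mean ± SEM with the number of determinations.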

[7] = target: T1, Protein farnesyltransferase (Mus musculus); assay: Inhibition of v-ras posttranslational processing in NIH3T3 cells at 15 uM; assay type: cell-based; how it was run: as §1
[8] = target: T2, Geranylgeranyl transferase type I; assay: In vitro inhibition of bovine type-1 geranylgeranyl transferase; assay type: protein-complex assay
[9] = target: T1, Protein farnesyltransferase (Mus musculus); assay: Inhibition of v-ras posttranslational processing in NIH3T3 cells at 10 uM; assay type: cell-based; how it was run: as §1
[10] = The binding affinity against Ras protein
[11] = target: T1, Protein farnesyltransferase (Mus musculus); assay: Inhibition of v-ras posttranslational processing in NIH3T3 cells (No inhibition); assay type: cell-based; how it was run: as §1
[12] = target: T1, Protein farnesyltransferase (Mus musculus); assay: Inhibition of v-ras posttranslational processing in NIH3T3 cells at 1 uM; assay type: cell-based; how it was run: as §1

Compound | IC50 [5] [nM] | IC50 [6] [nM] | Concentration (NIH3T3 [2]) [µM] | further results
CC[C@H](C)[C@H](NC[C@@H](N)CS)C(=O)N[C@H](C(=O)N[C@H]1CCOC1=O)[C@@H](C)CC | – | – | > 100 | inhibition [1]: 30%
CCC(C)[C@H](NCC(N)CS)C(=O)N[C@@H](Cc1ccccc1)C(=O)N[C@@H](CCSC)C(=O)OCc1ccccc1 (stereo partly specified) | – | – | – | Concentration (NIH3T3 [3]): 5 µM; inhibition [4]: inactive
CC[C@@H](C)[C@H](NC[C@@H](NC[C@@H](N)CS)[C@H](C)CC)C(=O)N[C@H]1CCOC1=O | – | – | > 1000 | inhibition [1]: > 90%
CC[C@H](C)C(=O)O[C@H]1C[C@@H](C)C=C2C=C[C@H](C)[C@H](CC[C@@H]3C[C@@H](O)CC(=O)O3)[C@H]21 | – | – | – | inhibition [7]: > 90%
CCOC(=O)[C@H](CCSC)NC(=O)[C@H](Cc1ccccc1)NC(=O)[C@@H](NCC(N)CS)C(C)CC (stereo partly specified) | – | – | 10 | inhibition [9]: 10%
CC[C@H](C)[C@H](NCCCS)C(=O)N[C@@H](Cc1ccccc1)C(=O)N[C@@H](CCSC)C(=O)O | > 10000 | 50 | – | –
CCC(C)[C@@H](CN[C@@H](Cc1ccccc1)C(=O)N[C@@H](CCSC)C(=O)OC)NCC(N)CS (stereo partly specified) | – | – | 1 | inhibition [12]: 10%
CCC(C)[C@H](NC[C@@H](NC(=O)[C@@H](N)CS)C(C)CC)C(=O)N[C@@H](CCO)C(=O)O (stereo partly specified) | – | 150 | – | –
CC[C@H](C)[C@H](NC(=O)[C@@H](NC[C@@H](N)CS)C(C)C)C(=O)N[C@@H](CC(C)C)C(=O)O | – | 550 | – | –
CCCCCCCCCCOC(=O)[C@H](CCSC)NC(=O)[C@H](Cc1ccccc1)NC(=O)[C@@H](NCC(N)CS)C(C)CC (stereo partly specified) | – | – | – | Concentration (NIH3T3 [3]): 2 µM
CC[C@H](C)[C@H](NC[C@@H](N)CS)C(=O)N[C@H](C(=O)N[C@@H](CCO)C(=O)O)[C@@H](C)CC | 8000 | 42 | > 100 | inhibition [11]: inactive
CC[C@H](C)[C@H](NC[C@@H](N)CS)C(=O)N[C@@H](Cc1ccccc1)C(=O)N[C@@H](CCSC)C(=O)O | 310 | 18 | > 100 | inhibition [1]: 10%

The next lines start with results.

IC50 [5] [nM] | IC50 [6] [nM] | Compound | Concentration (NIH3T3 [2]) [µM] | further results
300000 | 27 | CC[C@H](C)[C@H](NC(=O)[C@@H](N)CS)C(=O)N[C@@H](Cc1ccccc1)C(=O)N[C@@H](CCSC)C(=O)O | – | –
28 | 7 | CC[C@H](C)[C@H](NC(=O)[C@@H](NC[C@@H](N)CS)C(C)C)C(=O)N[C@@H](CCSC)C(=O)O | – | –
– | 4.8 | CCC(C)[C@@H](CN[C@@H](Cc1ccccc1)C(=O)N[C@@H](CCSC)C(=O)O)NCC(N)CS (stereo partly specified) | > 100 | inhibition [1]: 30%; IC50 [8]: 5750 nM
– | 400 | CCC(C)[C@@H](CN[C@@H](Cc1ccccc1)C(=O)N[C@@H](CCSC)C(=O)O)NCCCS (stereo partly specified) | – | IC50 [8]: > 10000 nM
45000 | 20 | CC[C@H](C)[C@H](NC[C@@H](NC[C@@H](N)CS)[C@@H](C)CC)C(=O)N[C@@H](CCO)C(=O)O | > 100 | Ki [10]: 20 nM; inhibition [11]: inactive
49000 | 165 | CC[C@H](C)[C@H](NC(=O)[C@@H](NC(=O)[C@@H](N)CS)C(C)C)C(=O)N[C@@H](CCSC)C(=O)O | – | –
– | 330 | CC[C@H](C)[C@H](NC(=O)[C@@H](NC(=O)[C@@H](N)CS)[C@@H](C)CC)C(=O)N[C@@H](CCO)C(=O)O | – | –
– | 140 | CCC(C)[C@H](NCC(N)CS)C(=O)N[C@H](CN[C@@H](CCSC)C(=O)O)Cc1ccccc1 (stereo partly specified) | – | IC50 [8]: 1100 nM
2200 | 29 | CC[C@H](C)[C@H](NC(=O)[C@@H](NCCCS)C(C)C)C(=O)N[C@@H](CCSC)C(=O)O | – | –
